Reference: ChEMBL document CHEMBL4196177, “Synthesis, Evaluation, and Structure-Activity Relationship Study of Lanosterol Derivatives To Reverse Mutant-Crystallin-Induced Protein Aggregation” (J Med Chem, 2018)
Changes are numbered by the printed parent chain. The source made the active and inactive calls. No cut-off for these calls is given here.

How the values were obtained:
[1] = system: T1, Gamma-crystallin D (Homo sapiens), P07320 [W43R]; assay: Induction of redissolving of aggregated gamma-crystallin D W43R mutant (unknown origin) at 200 uM incubated for 24 hrs by transmission-electron-microscopy
T1 sequence (whole entry): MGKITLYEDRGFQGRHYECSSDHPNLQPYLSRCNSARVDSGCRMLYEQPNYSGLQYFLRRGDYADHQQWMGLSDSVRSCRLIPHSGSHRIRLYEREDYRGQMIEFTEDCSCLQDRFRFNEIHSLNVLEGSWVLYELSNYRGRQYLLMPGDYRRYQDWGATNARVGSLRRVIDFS
Procedure, shortened: (§1)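 Pre-formed amyloid-like fibrils of mutant crystallin proteins were treated with compounds in liposomes or with a liposome vehicle. Fibrillar structures were then examined by negative-stain transmission electron microscopy.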

[2] = system: T2, Alpha-crystallin A chain (Homo sapiens), P02489 [R116H]; assay: Induction of redissolving of aggregated alpha-crystallin A R116H mutant (unknown origin) at 200 uM incubated for 24 hrs by ThT-fluorescence based assay
T2 sequence (whole entry): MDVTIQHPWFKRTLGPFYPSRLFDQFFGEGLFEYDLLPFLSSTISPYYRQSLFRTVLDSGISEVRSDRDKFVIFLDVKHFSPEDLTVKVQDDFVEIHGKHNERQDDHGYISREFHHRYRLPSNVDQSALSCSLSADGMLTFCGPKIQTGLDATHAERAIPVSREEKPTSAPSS
Procedure, shortened: (§2)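 Purified mutant crystallin proteins, pre-formed into amyloid-like fibrils, were treated with compounds delivered in liposomes, with a liposome-only vehicle control. Redissolution was read as thioflavin T (ThT) fluorescence, n = 3.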

[3] = system: T3, Alpha-crystallin A chain (Homo sapiens), P02489 [R116C]; assay: Induction of redissolving of aggregated alpha-crystallin A R116C mutant (unknown origin) at 200 uM incubated for 24 hrs by ThT-fluorescence based assay; procedure, shortened: as §2
T3 sequence (whole entry): T2 sequence (whole entry) with H116C

[4] = system: T4, Gamma-crystallin C (Homo sapiens), P07315 [G129C]; assay: Induction of redissolving of aggregated gamma-crystallin C G129C mutant (unknown origin) at 200 uM incubated for 24 hrs by transmission-electron-microscopy; procedure, shortened: as §1
T4 sequence (whole entry): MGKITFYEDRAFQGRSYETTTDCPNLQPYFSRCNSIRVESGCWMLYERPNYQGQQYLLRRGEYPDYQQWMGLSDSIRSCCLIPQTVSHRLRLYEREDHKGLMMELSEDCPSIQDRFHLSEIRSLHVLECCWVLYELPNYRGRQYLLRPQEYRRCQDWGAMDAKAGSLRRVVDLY

[5] = system: T2, Alpha-crystallin A chain (Homo sapiens), P02489 [R116H]; assay: Induction of redissolving of aggregated alpha-crystallin A R116H mutant (unknown origin) at 200 uM incubated for 24 hrs by transmission-electron-microscopy; procedure, shortened: as §1
[6] = system: T5, Alpha-crystallin A chain (Homo sapiens), P02489 [Y118D]; assay: Induction of redissolving of aggregated alpha-crystallin A Y118D mutant (unknown origin) at 200 uM incubated for 24 hrs by transmission-electron-microscopy; procedure, shortened: as §1
T5 sequence (whole entry): T2 sequence (whole entry) with H116R, Y118D

[7] = system: T6, Alpha-crystallin B chain (Homo sapiens), P02511 [R120G]; assay: Induction of redissolving of aggregated alpha-crystallin B R120G mutant (unknown origin) at 200 uM incubated for 24 hrs by ThT-fluorescence based assay; procedure, shortened: as §2
T6 sequence (whole entry): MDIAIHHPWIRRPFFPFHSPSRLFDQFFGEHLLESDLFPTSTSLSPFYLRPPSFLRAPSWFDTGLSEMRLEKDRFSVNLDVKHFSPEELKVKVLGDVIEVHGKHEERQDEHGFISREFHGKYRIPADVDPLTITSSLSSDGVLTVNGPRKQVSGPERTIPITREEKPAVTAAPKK

[8] = system: T7, Beta-crystallin B2 (Homo sapiens), P43320 [R188H]; assay: Induction of redissolving of aggregated beta-crystallin B2 R188H mutant (unknown origin) at 200 uM incubated for 24 hrs by ThT-fluorescence based assay; procedure, shortened: as §2
T7 sequence (whole entry): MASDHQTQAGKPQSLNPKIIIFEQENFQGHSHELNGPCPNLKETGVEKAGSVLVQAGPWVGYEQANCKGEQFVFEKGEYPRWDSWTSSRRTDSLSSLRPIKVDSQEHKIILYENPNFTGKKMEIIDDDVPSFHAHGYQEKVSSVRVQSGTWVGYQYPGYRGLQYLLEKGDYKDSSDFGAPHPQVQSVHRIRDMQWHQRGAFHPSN

Alpha-crystallin A chain = Alpha-crystallin A chain (Homo sapiens, UniProt P02489, Y118D); assay: Induction of redissolving of aggregated alpha-crystallin A Y118D mutant (unknown origin) incubated for 24 hrs by ThT-fluorescence based assay
Sequence of Alpha-crystallin A chain (P02489 whole entry Y118D): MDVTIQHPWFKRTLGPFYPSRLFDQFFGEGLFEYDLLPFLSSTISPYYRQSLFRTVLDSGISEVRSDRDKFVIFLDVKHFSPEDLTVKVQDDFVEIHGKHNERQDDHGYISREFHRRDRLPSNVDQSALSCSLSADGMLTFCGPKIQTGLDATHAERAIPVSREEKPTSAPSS
Procedure, shortened: (§3)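 Dose–response EC50 for redissolving pre-formed amyloid-like fibrils of αA Y118D or αB R120G crystallin. Compounds were delivered in liposomes and the read-out was thioflavin T fluorescence.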

Alpha-crystallin B chain [9] = molecular target: T8, Alpha-crystallin B chain (Homo sapiens, UniProt P02511, R120G); assay: Induction of redissolving of aggregated alpha-crystallin B R120G mutant (unknown origin) incubated for 24 hrs by ThT-fluorescence based assay; procedure, shortened: as §3
[10] = system: T5, Alpha-crystallin A chain (Homo sapiens), P02489 [Y118D]; assay: Induction of redissolving of aggregated alpha-crystallin A Y118D mutant (unknown origin) at 200 uM incubated for 24 hrs by ThT-fluorescence based assay; procedure, shortened: as §2
Alpha-crystallin B chain [11] = molecular target: T8, Alpha-crystallin B chain; assay: Inhibition of alpha-crystallin B R120G mutant (unknown origin)-induced intracellular protein aggregation expressed in human HeLa cells or HLE-B3 cells incubated for 6 to 8 hrs by fluorescence microscopy relative to untreated control; format: cell-based

Row | Compound | Activity [1] | Activity [2] | Activity [3] | Activity [4] | Activity [5] | Activity [6] | Activity [7] | Activity [8] | EC50 (Alpha-crystallin A chain) [µM] | EC50 (Alpha-crystallin B chain [9]) [µM] | Activity [10] | EC50 (Alpha-crystallin B chain [11])
1 | C[C@H](CCCC(C)(C)O)[C@H]1CC[C@@]2(C)C3=C(CC[C@]12C)[C@@]1(C)CC[C@H](O)C(C)(C)[C@@H]1CC3 | Active | Active | Active | Active | Active | Active | Active | Active | 0.0356 | 3.12 | Active | –
2 | C[C@H](CCCC(C)(C)O)[C@H]1CC[C@@]2(C)[C@@]34CC[C@H]5C(C)(C)/C(=N/O)CC[C@]5(C)[C@]3(CC[C@]12C)O4 | inactive | inactive | inactive | inactive | inactive | inactive | inactive | inactive | – | – | inactive | Not Active
